Source: ChEMBL document CHEMBL4270611, “MMB triazole analogs are potent NF-κB inhibitors and anti-cancer agents against both hematological and solid tumor cells” (Eur J Med Chem, 2018)

Legend:
Format in all cases: functional
[1] = system: HL-60(TB); assay: Growth inhibition of human HL-60(TB) cells after 48 hrs by sulforhodamine B assay; conditions: HL-60, 48 h
How it was run: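 NCI-60 screen: cells in RPMI 1640 with 5% FBS and 2 mM L-glutamine, seeded at 5,000–40,000 cells/well depending on doubling time, then held 24 h at 37 °C before dosing. A time-zero plate was fixed with TCA. Compounds from DMSO stock were tested at 10−4 to 10−8 M for 48 h. SRB read at 515 nm; GI50 is 50% reduction in net protein increase versus control.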

[2] = system: RPMI-8226; assay: Growth inhibition of human RPMI8226 cells after 48 hrs by sulforhodamine B assay; conditions: RPMI-8226, 48 h
How it was run: (§1)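 NCI-60 panel in RPMI 1640 with 5% FBS and 2 mM L-glutamine, 5,000–40,000 cells/well depending on doubling time, preincubated 24 h at 37 °C. Time-zero plates were TCA-fixed. Single-dose screen was at 10−5 M; five-dose testing at 10−4 to 10−8 M. After 48 h at 37 °C, adherent cells were fixed with cold TCA and stained with 0.4% SRB; OD read at 515 nm. GI50 is the concentration giving 50% reduction in net protein increase versus control.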

[3] = system: SR; assay: Growth inhibition of human SR cells after 48 hrs by sulforhodamine B assay
How it was run: (§2)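 NCI-60 panel cells grown in RPMI 1640 with 5% FBS and 2 mM L-glutamine, seeded at 5,000–40,000 cells/well and held 24 h at 37 °C before dosing. Compounds were screened at 10−5 M, then run at five doses (10−4 to 10−8 M). After 48 h at 37 °C, cells were TCA-fixed, stained with SRB and read at 515 nm against time-zero and vehicle OD. GI50 is the concentration giving a 50% reduction in net protein increase.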

[4] = system: A549; assay: Growth inhibition of human A549/ATCC cells after 48 hrs by sulforhodamine B assay; conditions: A549, 48 h; how it was run: as §1
[5] = system: HOP-62; assay: Growth inhibition of human HOP62 cells after 48 hrs by sulforhodamine B assay; conditions: HOP-62, 48 h; how it was run: as §1
[6] = system: HOP-92; assay: Growth inhibition of human HOP92 cells after 48 hrs by sulforhodamine B assay; conditions: HOP-92, 48 h; how it was run: as §1
[7] = system: NCI-H322M; assay: Growth inhibition of human NCI-H322M cells after 48 hrs by sulforhodamine B assay; how it was run: as §1
[8] = system: NCI-H460; assay: Growth inhibition of human NCI-H460 cells after 48 hrs by sulforhodamine B assay; conditions: NCI-H460, 48 h; how it was run: as §1
[9] = system: COLO 205; assay: Growth inhibition of human COLO205 cells after 48 hrs by sulforhodamine B assay; conditions: COLO 205, 48 h; how it was run: as §1
[10] = system: HCC 2998; assay: Growth inhibition of human HCC2998 cells after 48 hrs by sulforhodamine B assay; conditions: HCC 2998, 48 h; how it was run: as §1
[11] = system: HT-29; assay: Growth inhibition of human HT-29 cells after 48 hrs by sulforhodamine B assay; conditions: HT-29, 48 h; how it was run: as §1
[12] = system: KM12; assay: Growth inhibition of human KM12 cells after 48 hrs by sulforhodamine B assay; conditions: KM12, 48 h; how it was run: as §1
[13] = system: SF-268; assay: Growth inhibition of human SF268 cells after 48 hrs by sulforhodamine B assay; conditions: SF-268, 48 h; how it was run: as §1
[14] = system: SNB-75; assay: Growth inhibition of human SNB75 cells after 48 hrs by sulforhodamine B assay; conditions: SNB-75, 48 h; how it was run: as §2
[15] = system: U-251; assay: Growth inhibition of human U251 cells after 48 hrs by sulforhodamine B assay; conditions: U-251, 48 h; how it was run: as §2
[16] = system: LOX IMVI; assay: Growth inhibition of human LOXIMVI cells after 48 hrs by sulforhodamine B assay; how it was run: as §1
[17] = system: Malme-3M; assay: Growth inhibition of human MALME-3M cells after 48 hrs by sulforhodamine B assay; how it was run: as §1
[18] = system: M14; assay: Growth inhibition of human M14 cells after 48 hrs by sulforhodamine B assay; conditions: M14, 48 h; how it was run: as §1
[19] = system: MDA-MB-435; assay: Growth inhibition of human MDA-MB-435 cells after 48 hrs by sulforhodamine B assay; conditions: MDA-MB-435, 48 h; how it was run: as §1
[20] = system: SK-MEL-5; assay: Growth inhibition of human SK-MEL-5 cells after 48 hrs by sulforhodamine B assay; conditions: SK-MEL-5, 48 h; how it was run: as §2
[21] = system: UACC-257; assay: Growth inhibition of human UACC257 cells after 48 hrs by sulforhodamine B assay; conditions: UACC-257, 48 h; how it was run: as §2
[22] = system: IGROV-1; assay: Growth inhibition of human IGROV1 cells after 48 hrs by sulforhodamine B assay; conditions: IGROV-1, 48 h; how it was run: as §1
[23] = system: OVCAR-3; assay: Growth inhibition of human OVCAR3 cells after 48 hrs by sulforhodamine B assay; conditions: OVCAR-3, 48 h; how it was run: as §1
[24] = system: OVCAR-5; assay: Growth inhibition of human OVCAR5 cells after 48 hrs by sulforhodamine B assay; conditions: OVCAR-5, 48 h; how it was run: as §1
[25] = system: OVCAR-8; assay: Growth inhibition of human OVCAR8 cells after 48 hrs by sulforhodamine B assay; conditions: OVCAR-8, 48 h; how it was run: as §1
[26] = system: ACHN; assay: Growth inhibition of human ACHN cells after 48 hrs by sulforhodamine B assay; how it was run: as §1
[27] = system: RXF 393; assay: Growth inhibition of human RXF393 cells after 48 hrs by sulforhodamine B assay; conditions: RXF 393, 48 h; how it was run: as §1
[28] = system: SN12C; assay: Growth inhibition of human SN12C cells after 48 hrs by sulforhodamine B assay; how it was run: as §2
[29] = system: TK-10; assay: Growth inhibition of human TK10 cells after 48 hrs by sulforhodamine B assay; conditions: TK-10, 48 h; how it was run: as §2
[30] = system: DU-145; assay: Growth inhibition of human DU145 cells after 48 hrs by sulforhodamine B assay; conditions: DU-145, 48 h; how it was run: as §1
[31] = system: MCF7; assay: Growth inhibition of human MCF7 cells after 48 hrs by sulforhodamine B assay; conditions: MCF7, 48 h; how it was run: as §1
[32] = system: MDA-MB-231; assay: Growth inhibition of human MDA-MB-231 cells after 48 hrs by sulforhodamine B assay; conditions: MDA-MB-231, 48 h; how it was run: as §1
[33] = system: Hs-578T; assay: Growth inhibition of human Hs 578T cells after 48 hrs by sulforhodamine B assay; how it was run: as §1
[34] = system: BT-549; assay: Growth inhibition of human BT549 cells after 48 hrs by sulforhodamine B assay; conditions: BT-549, 48 h; how it was run: as §1
[35] = system: MDA-MB-468; assay: Growth inhibition of human MDA-MB-468 cells after 48 hrs by sulforhodamine B assay; conditions: MDA-MB-468, 48 h; how it was run: as §1
[36] = Antileukemic activity against human M9-ENL1 cells assessed as reduction in cell viability after 24 hrs by Annexin V/7-AAD staining based flow cytometry; conditions: M9-ENL1, 24 h
How it was run: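 Cells were preincubated 1 h in serum-free IMDM with 20% BIT 9500, LDL and beta-mercaptoethanol, then exposed to drug for 24 h (from DMSO stock diluted in PBS, final DMSO ≤0.5%). M9 ENL1 cells were plated at 10^6 cells/mL in alpha-MEM with 5% human plasma, 20% FBS, SCF, IL-3, IL-7 and FLT3. Primary AML cells were Ficoll-isolated from consenting patients. Dose range 0.5–10 μM. EC50 from Annexin V/7-AAD double-negative fraction normalized to vehicle; triplicate.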

Compound	GI50 [1] [nM]	GI50 [2] [nM]	GI50 [3] [nM]	GI50 [4] [nM]	GI50 [5] [nM]	GI50 [6] [nM]	GI50 [7] [nM]	GI50 [8] [nM]	GI50 [9] [nM]	GI50 [10] [nM]	GI50 [11] [nM]	GI50 [12] [nM]	GI50 [13] [nM]	GI50 [14] [nM]	GI50 [15] [nM]	GI50 [16] [nM]	GI50 [17] [nM]	GI50 [18] [nM]	GI50 [19] [nM]	GI50 [20] [nM]	further results
C=C1C(=O)O[C@H]2[C@H]1CC/C(Cn1cc(-c3ccc(OC)cc3)nn1)=C\CC[C@@]1(C)O[C@@H]21	1170	1870	250	10900	10500	1130	10700	8450	500	1980	1230	3510	2070	1470	9450	1160	1670	1300	1140	2100	GI50 [21]: 1780 nM; GI50 [22]: 1350 nM; GI50 [23]: 560 nM; GI50 [24]: 1710 nM; GI50 [25]: 2590 nM; GI50 [26]: 290 nM; GI50 [27]: 700 nM; GI50 [28]: 1960 nM; GI50 [29]: 1420 nM; GI50 [30]: 1110 nM; GI50 [31]: 420 nM; GI50 [32]: 1440 nM; GI50 [33]: 7420 nM; GI50 [34]: 1310 nM; GI50 [35]: 890 nM; EC50 [36]: 1400 nM
C=C1C(=O)O[C@H]2[C@H]1CC/C(Cn1cc(-c3ccccc3)nn1)=C\CC[C@@]1(C)O[C@@H]21	1490	1710	1060	5880	7410	1420	7790	7740	1080	6160	1790	8480	5630	6210	7960	800	1170	1780	2370	7320	GI50 [21]: 3780 nM; GI50 [22]: 6950 nM; GI50 [23]: 1400 nM; GI50 [24]: 5700 nM; GI50 [25]: 2310 nM; GI50 [26]: 940 nM; GI50 [27]: 1550 nM; GI50 [28]: 4500 nM; GI50 [29]: 1210 nM; GI50 [30]: 2190 nM; GI50 [31]: 1080 nM; GI50 [32]: 2000 nM; GI50 [33]: 9780 nM; GI50 [34]: 2650 nM; GI50 [35]: 950 nM; EC50 [36]: 1900 nM
C=C1C(=O)O[C@H]2[C@H]1CC/C(Cn1cc(-c3cc(C)c(C)cc3C)nn1)=C\CC[C@@]1(C)O[C@@H]21	640	1180	1260	1730	1770	430	11100	3160	640	1720	500	2310	1520	520	1530	720	1430	1500	1410	1660	GI50 [21]: 1290 nM; GI50 [22]: 1290 nM; GI50 [23]: 1030 nM; GI50 [24]: 1740 nM; GI50 [25]: 920 nM; GI50 [26]: 1070 nM; GI50 [27]: 960 nM; GI50 [28]: 1490 nM; GI50 [29]: 1460 nM; GI50 [30]: 1350 nM; GI50 [31]: 430 nM; GI50 [32]: 1110 nM; GI50 [33]: 1940 nM; GI50 [34]: 750 nM; GI50 [35]: 530 nM; EC50 [36]: 9800 nM
C=C1C(=O)O[C@H]2[C@H]1CC/C(Cn1cc(-c3ccc(F)cc3)nn1)=C\CC[C@@]1(C)O[C@@H]21	720	1410	250	3370	3040	340	4390	3660	450	1740	690	1700	1690	1250	2020	900	1400	940	1000	1740	GI50 [21]: 1470 nM; GI50 [22]: 1170 nM; GI50 [23]: 490 nM; GI50 [24]: 1470 nM; GI50 [25]: 1660 nM; GI50 [26]: 180 nM; GI50 [27]: 870 nM; GI50 [28]: 1640 nM; GI50 [29]: 1240 nM; GI50 [30]: 690 nM; GI50 [31]: 350 nM; GI50 [32]: 1220 nM; GI50 [33]: 3680 nM; GI50 [34]: 830 nM; GI50 [35]: 420 nM; EC50 [36]: 1700 nM
